From ChEMBL document CHEMBL3244370, “Synthesis, metabolism, and antitumor activity of deuterated analogues of 1-(2-chloroethyl)-3-cyclohexyl-1-nitrosourea” (J Med Chem, 1978)

Assays:
Liver microsome [1] = assay: Retention time in Wistar rat liver microsomes at 50 ug/ml after 10 mins by HPLC analysis; assay type: ADME
How it was run: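 Liver microsomes from phenobarbital-pretreated male Wistar rats (protein 2.1 mg/mL), with an NADPH-generating system (NADP, glucose 6-phosphate, MgCl2, G6P dehydrogenase) in 0.1 M phosphate pH 7.4. Incubated under oxygen at 37 °C for 10 min, then extracted with hexane. OH-CCNU isomers resolved by analytical HPLC using n-heptane–dichloromethane–propan-2-ol (960:63:35) at 1.9 mL/min; elution times recorded.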

[2] = Antitumor activity against mouse TLX5 cells allografted in mouse assessed as increase in host survival time at 80 mg/kg relative to control; assay type: functional, TLX-5
[3] = Antitumor activity against mouse TLX5 cells allografted in mouse assessed as increase in host survival time at 20 mg/kg relative to control; assay type: functional, TLX-5
Liver microsome [4] = assay: Drug metabolism in Wistar rat liver microsomes assessed as recovered total OH-CCNU derivatives level at 2.8 mg after 10 mins by HPLC analysis; assay type: ADME; conditions: in vitro
How it was run: (§1)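 Microsomes from phenobarbital-pretreated male Wistar rat liver (protein 2.1 mg/mL) in 0.1 M phosphate pH 7.4 with NADP, glucose 6-phosphate, MgCl₂ and G6PDH. Incubated under O₂ at 37 °C for 10 min; 2.8 mg (12 μmol) substrate in 20 mL total. Hexane extraction, then silica HPLC quantification of residual CCNU and OH-CCNU isomers.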

[5] = Antitumor activity against mouse TLX5 cells allografted in mouse assessed as increase in host survival time at 40 mg/kg relative to control; assay type: functional, TLX-5
[6] = Antitumor activity against mouse TLX5 cells allografted in mouse assessed as increase in host survival time at 5 mg/kg relative to control; assay type: functional, TLX-5
Liver microsome [7] = assay: Drug metabolism in Wistar rat liver microsomes assessed as recovered CCNU level at 2.8 mg after 10 mins by HPLC analysis; assay type: ADME; conditions: in vitro; how it was run: as §1
[8] = Antitumor activity against mouse TLX5 cells allografted in mouse assessed as increase in host survival time at 160 mg/kg relative to control; assay type: functional, TLX-5
[9] = Antitumor activity against mouse TLX5 cells allografted in mouse assessed as increase in host survival time at 10 mg/kg relative to control; assay type: functional, TLX-5
[10] = Drug metabolism in Wistar rat liver microsomes at 50 ug/ml after 10 mins; assay type: ADME; conditions: read-out: Drug metabolism
How it was run: (§2)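 Equimolar CCNU and CCNU-d10, each 50 μg/mL (0.21 mM), co-incubated at 37 °C under O₂ with phenobarbital-induced male Wistar rat liver microsomes plus NADPH-generating system in 0.1 M phosphate pH 7.4. Duplicate 1 mL samples taken at intervals into hexane containing CCNU-d4 internal standard. Residual drug measured by 12 eV mass spectrometry. Heat-inactivated microsomes used as control.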

[11] = Drug metabolism in Wistar rat liver microsomes at 50 ug/ml after 2.5 mins; assay type: ADME; conditions: read-out: Drug metabolism; how it was run: as §2
[12] = Drug metabolism in Wistar rat liver microsomes at 50 ug/ml after 20 mins; assay type: ADME; conditions: read-out: Drug metabolism; how it was run: as §2
[13] = Drug metabolism in Wistar rat liver microsomes at 50 ug/ml after 5 mins; assay type: ADME; conditions: read-out: Drug metabolism; how it was run: as §2
W256 [14] = assay: Antitumor activity against 1 ug/ml compound treated rat Walker 256 cells allografted in rat assessed as increase of host survival time cells incubated for 2 hrs with rat liver microsomes and NADPH prior to animal injection; assay type: functional
W256 [15] = assay: Antitumor activity against 4 ug/ml compound treated rat Walker 256 cells allografted in rat assessed as increase of host survival time cells incubated for 2 hrs with NADPH prior to animal injection; assay type: functional
W256 [16] = assay: Antitumor activity against 0.25 ug/ml compound treated rat Walker 256 cells allografted in rat assessed as increase of host survival time cells incubated for 2 hrs with NADPH prior to animal injection; assay type: functional
W256 [17] = assay: Antitumor activity against 0.5 ug/ml compound treated rat Walker 256 cells allografted in rat assessed as increase of host survival time cells incubated for 2 hrs with NADPH prior to animal injection; assay type: functional
W256 [18] = assay: Antitumor activity against 0.25 ug/ml compound treated rat Walker 256 cells allografted in rat assessed as increase of host survival time cells incubated for 2 hrs with rat liver microsomes and NADPH prior to animal injection; assay type: functional
W256 [19] = assay: Antitumor activity against 0.5 ug/ml compound treated rat Walker 256 cells allografted in rat assessed as increase of host survival time cells incubated for 2 hrs with rat liver microsomes and NADPH prior to animal injection; assay type: functional
W256 [20] = assay: Antitumor activity against 1 ug/ml compound treated rat Walker 256 cells allografted in rat assessed as increase of host survival time cells incubated for 2 hrs with NADPH prior to animal injection; assay type: functional
W256 [21] = assay: Antitumor activity against 4 ug/ml compound treated rat Walker 256 cells allografted in rat assessed as increase of host survival time cells incubated for 2 hrs with rat liver microsomes and NADPH prior to animal injection; assay type: functional

| SMILES | Retention_time (Liver microsome [1]) [min] | Activity [2] [%] | Activity [3] [%] | Drug metabolism (Liver microsome [4]) [µg] | Activity [5] [%] | Activity [6] [%] | Drug metabolism (Liver microsome [7]) [µg] | Activity [8] [%] | Activity [9] [%] | other results |
| --- | --- | --- | --- | --- | --- | --- | --- | --- | --- | --- |
| O=NN(CCCl)C(=O)N[C@H]1CC[C@@H](O)CC1 | 9.6 | – | – | – | – | – | – | – | – | – |
| O=NN(CCCl)C(=O)N[C@H]1CC[C@H](O)CC1 | 16.9 | – | – | – | – | – | – | – | – | – |
| O=NN(CCCl)C(=O)N[C@H]1CCCC[C@H]1O | 2.8 | – | – | – | – | – | – | – | – | – |
| [2H]C1([2H])CCCC([2H])([2H])C1NC(=O)N(CCCl)N=O | – | -9.1 | 79.7 | 1089 | 178.7 | -5.1 | 272 | -21.3 | 63.6 | – |
| [2H]C1([2H])CC(NC(=O)N(CCCl)N=O)CC([2H])([2H])C1([2H])[2H] | – | -7.3 | 95.8 | 994 | 81.4 | 38.1 | 538 | -32 | 38.1 | – |
| [2H]C1([2H])C(NC(=O)N(CCCl)N=O)C([2H])([2H])C([2H])([2H])C([2H])([2H])C1([2H])[2H] | – | -22 | 42 | 911 | 217 | – | 498 | -28 | 20 | metabolised at 10 min, 50 ug/ml [10]: 69.5%; metabolised at 2.5 min, 50 ug/ml [11]: 16.1%; metabolised at 20 min, 50 ug/ml [12]: 91.9%; metabolised at 5 min, 50 ug/ml [13]: 38.3% |
| O=NN(CCCl)C(=O)N[C@H]1CCCC[C@@H]1O | 3.8 | – | – | – | – | – | – | – | – | – |
| O=NN(CCCl)C(=O)N[C@H]1CCC[C@@H](O)C1 | – | – | – | – | – | – | – | – | – | Retention time (Liver microsome [1]): 7.8 min |
| O=NN(CCCl)C(=O)N[C@H]1CCC[C@H](O)C1 | – | – | – | – | – | – | – | – | – | Retention time (Liver microsome [1]): 7.1 min |
| O=NN(CCCl)C(=O)NC1CCCCC1 [LOMUSTINE] | – | -23.3 | 69.6 | 1230 | 76.8 | 1 | – | -31.4 | 54 | Activity (W256 [14]): 145%; Survival (W256 [15]): 30 days; Activity (W256 [16]): 9%; metabolised at 10 min, 50 ug/ml [10]: 72.5%; metabolised at 2.5 min, 50 ug/ml [11]: 26.8%; Activity (W256 [17]): 60%; Activity (W256 [18]): 21%; Activity (W256 [19]): 106%; Activity (W256 [20]): 64%; metabolised at 20 min, 50 ug/ml [12]: 91.8%; metabolised at 5 min, 50 ug/ml [13]: 47.9%; Survival (W256 [21]): 30 days |
